Data: ChEMBL document CHEMBL1145015, “Structure-activity relationships of 1,2,4-benzotriazine 1,4-dioxides as hypoxia-selective analogues of tirapazamine” (J Med Chem, 2003)

How the values were obtained:
[1] = tested on: SCC-7; test: Inhibitory concentration against murine SCCVII cell line under hypoxic condition; format: functional, cell-based; conditions: Mus musculus
Procedure, shortened: (§1)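 SRB proliferation assay in 96-well plates. SCCVII (200 cells) or HT-29 (1000 cells) seeded in αMEM + 10% FCS with glucose (17 mM final) and 100 μM 2'-deoxycytidine, then attached for 3 h. Cells exposed for 4 h at 37 °C to 2-fold serial dilutions in triplicate, either oxic (20% O2, 5% CO2) or in an anaerobic chamber (<0.001% O2). After washing, cells grew for 5 (oxic) or 6 (anoxic) days before SRB staining. IC50 values are the mean of three independent experiments.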

[2] = tested on: SCC-7; test: Inhibitory concentration against murine SCCVII cell line under aerobic condition; format: functional, cell-based; conditions: Mus musculus; procedure, shortened: as §1
[3] = tested on: SCC-7; test: Interexperimental ratio of hypoxic TPZ C10 to hypoxic BTO C10 using murine SCCVII cell line; format: functional, Mus musculus
[4] = tested on: HT-29; test: Inhibitory concentration against human adenocarcinoma HT-29 cell line under hypoxic condition; format: functional, cell-based; procedure, shortened: as §1
[5] = tested on: HT-29; test: Inhibitory concentration against human adenocarcinoma HT-29 cell line under aerobic condition; format: functional, cell-based; procedure, shortened: as §1
[6] = tested on: HT-29; test: Interexperimental ratio of hypoxic TPZ C10 to hypoxic BTO C10 using human adenocarcinoma HT-29 cell line; format: functional
[7] = Interexperimental difference between the hypoxic and aerobic cytotoxicity using human adenocarcinoma HT-29 cell line; format: functional
[8] = Interexperimental difference between the hypoxic and aerobic cytotoxicity using murine SCCVII cell line; format: functional, SCC-7
[9] = Concentration required to reduce plating efficiency to 10 percent of controls, under aerobic conditions in mouse SCCVII tumor cells.; format: functional, SCC-7
Procedure, shortened: (§2)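 SCCVII cells plated in glass dishes (2×10^5 to 1×10^6 per dish) 1–2 days ahead. Drug freshly dissolved, given in complete medium for 1 h at 37 °C with shaking. Hypoxia (<200 ppm O2) by repeated evacuation/flushing with 95% N2 + 5% CO2; aerobic controls flushed with 95% air + 5% CO2. Cells washed, trypsinized, replated. Crystal violet stain after 10–14 days, >50-cell colonies scored. C10 is the concentration giving 10% of control plating efficiency.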

[10] = Concentration required to reduce plating efficiency to 10 percent of controls, under hypoxic conditions in mouse SCCVII tumor cells.; format: functional, SCC-7; procedure, shortened: as §2
[11] = Intraexperimental ratio of hypoxic TPZ C10 to hypoxic BTO C10 in mouse SCCVII tumor cells.; format: functional, SCC-7
Procedure, shortened: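 Computed within each experiment from the clonogenic SCCVII assay (1 h drug exposure, hypoxia <200 ppm O2 by gas evacuation/flushing, colony counting after 10–14 days). RHT = C10 of TPZ under hypoxia divided by C10 of the analogue under hypoxia.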

[12] = Intraexperimental difference between the hypoxic and aerobic cytotoxicity in mouse SCCVII tumor cells; format: functional, SCC-7
Procedure, shortened: (§3)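 Clonogenic SCCVII survival after 1 h drug exposure at 37 °C, either hypoxic (<200 ppm O2, 95% N2/5% CO2) or aerobic (95% air/5% CO2). Colonies of >50 cells counted after 10–14 days. HCR = aerobic C10 / hypoxic C10, with both values from the same experiment.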

[13] = Partition coefficient (logP); format: physicochemical; conditions: octanol/water
Procedure, shortened: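 Octanol/water partition at pH 7.4, measured by low-volume shake flask. Drug in both the octanol and buffer phases quantified by HPLC.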

[14] = Intraexperimental difference between the hypoxic and aerobic cytotoxicity; format: functional; procedure, shortened: as §3

SMILES	IC50 [1]	IC50 [2]	RHT [3]	IC50 [4]	IC50 [5]	RHT [6]	HCR [7]	HCR [8]	C10 [9]	C10 [10]	RHT [11]	HCR [12]	logP [13]	HCR [14]
COc1cccc2c1[n+]([O-])nc(N)[n+]2[O-]	13.5 µM	288 µM	0.2	28.8 µM	624 µM	0.2	21.9	25.7	>135 µM	25.4 µM	0.4	>5.3		
Nc1n[n+]([O-])c2cc(Cl)ccc2[n+]1[O-]	0.61 µM	12.2 µM	3.9	0.73 µM	19.8 µM	7.2		20.4	271 µM	9.48 µM	1.1	28.6	0.46	
Nc1n[n+]([O-])c2cccc(F)c2[n+]1[O-]									<76.1 µM	10.2 µM	1			<7.5
COc1ccc2c(c1)[n+]([O-])c(N)n[n+]2[O-]										127 µM	0.08			
COc1ccc2c(c1)[n+]([O-])nc(N)[n+]2[O-]									1934 µM	19.3 µM	0.53			100
CN(C)c1ccc2c(c1)[n+]([O-])c(N)n[n+]2[O-]									440 µM	>440 µM	<0.023			<1
CN(C)c1ccc2c(c1)[n+]([O-])nc(N)[n+]2[O-]									3159 µM	237 µM	0.043			13.3
CN(C)c1cccc2c1[n+]([O-])c(N)n[n+]2[O-]	12.2 µM	2.1 µM	0.2	23.3 µM	4.2 µM	0.2	0.18	0.18	30.5 µM	25.8 µM	0.39	1.2		
CS(=O)(=O)c1ccc2c(c1)[n+]([O-])c(N)n[n+]2[O-]									<274 µM	26.1 µM	0.39			<10.5
Cc1ccc2c(c1)[n+]([O-])nc(N)[n+]2[O-]									2031 µM	16.2 µM	0.63		0.13	125
Cc1ccc2c(c1)[n+]([O-])c(N)n[n+]2[O-]	5.6 µM	217 µM	0.4		469 µM	0.4		42.6	2901 µM	17.4 µM	0.58	166.7	0.21	
Nc1n[n+]([O-])c2cc(F)ccc2[n+]1[O-]	1.1 µM	17.6 µM	2.2	1.87 µM	47.8 µM	2.8	21.7	19.3	381 µM	5.41 µM	1.9	70.3		
Nc1n[n+]([O-])c2cccc(Cl)c2[n+]1[O-]									10.2 µM	7.46 µM	1.4		0.07	1.4
Nc1n[n+]([O-])c2c(Cl)cccc2[n+]1[O-]	0.45 µM	8.2 µM	5.2	0.55 µM	7.7 µM	9.6		15.9	102 µM	2.58 µM	3.9	39.4	0.17	
Cc1cccc2c1[n+]([O-])c(N)n[n+]2[O-]									< 381 µM	38.1 µM	0.27			<10
CCCCS(=O)(=O)c1ccc2c(c1)[n+]([O-])nc(N)[n+]2[O-]									>89.6 µM	7.76 µM	1.3			>11.5
CN(C)c1cccc2c1[n+]([O-])nc(N)[n+]2[O-]									2769 µM	157 µM	0.065			17.6
